# Screening results from PubChem.
# MEKK2 WT-MEK5: modulators of MEK5 binding to wildtype MEKK2, primary screen, biochemical, multiplex bead flow cytometry, Alexa488-MEK5; Mitogen-activated protein kinase kinase kinase 2 (Homo sapiens), Q9Y2U5; Alexa488-MEK5 binding to MEKK2 WT; actives lie on both sides; binding response (% of control), % at 10 µM; hit rate 1.1% among 290,000; in the data active = binding response below about 67% or above about 130%
# Rce1 inhib: yeast Rce1p protease inhibitors, primary screen, biochemical, fluorescence, cell-free homogeneous; yeast membranes, quenched prenylated peptide cleavage fluorescence; CAAX prenyl protease 2 (Saccharomyces cerevisiae (strain ATCC 204508 / S288c)), Q03530; AID 2563, 2010; hit rate 0.27% among 290,000; calls only;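 active = fall in fluorescence gain of 50% or more versus controls, with final raw signal at or below 3038400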;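 note: plate controls were neutral control wells for no effect and wells lacking membranes for full effect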
# Target sequence (Q03530 whole entry, looked up): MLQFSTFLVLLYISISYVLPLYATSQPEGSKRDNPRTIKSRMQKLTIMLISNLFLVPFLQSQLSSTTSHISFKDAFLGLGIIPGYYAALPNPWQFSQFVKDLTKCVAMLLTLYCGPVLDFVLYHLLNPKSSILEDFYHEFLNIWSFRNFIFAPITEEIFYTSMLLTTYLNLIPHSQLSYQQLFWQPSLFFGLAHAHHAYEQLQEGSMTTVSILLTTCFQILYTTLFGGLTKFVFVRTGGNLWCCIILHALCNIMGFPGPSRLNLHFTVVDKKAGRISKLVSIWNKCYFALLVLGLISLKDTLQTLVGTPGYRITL
# MEKK3 PB1 HTS: modulators of MEKK3-MEK5 PB1 binding, primary screen, biochemical, wildtype MEKK3, multiplex bead flow cytometry, Alexa488-MEK5. binding response (% of control), % at 10 µM. bead-based flow cytometry, Alexa488-MEK5 binding to MEKK3; actives lie on both sides; 0 = blocked by unlabeled MEK5, 100 = vehicle. hit rate 1.4% among 290,000;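 active = binding response more than 3 SD above or below the average of its plate-row segment, actives on both sides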;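 note: Alexa488 bead fluorescence after subtracting the streptavidin-only scavenger bead signal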
# UCH37 DUB inh: inhibitors of human UCH37 deubiquitinase, primary screen, biochemical, Ub-AMC cleavage, fluorescence; Ubiquitin carboxyl-terminal hydrolase isozyme L5 (Homo sapiens), Q9Y5K5; purified proteasome/UCH37; inhibition, % (no concentration beside the values); hit rate 0.33% among 330,000;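 active = mean inhibition over replicate wells above about 20%, limit read from the data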;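 note: 0% = compound-free wells with enzyme and 100% = wells lacking proteasome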
# Target sequence (Q9Y5K5 whole entry, looked up): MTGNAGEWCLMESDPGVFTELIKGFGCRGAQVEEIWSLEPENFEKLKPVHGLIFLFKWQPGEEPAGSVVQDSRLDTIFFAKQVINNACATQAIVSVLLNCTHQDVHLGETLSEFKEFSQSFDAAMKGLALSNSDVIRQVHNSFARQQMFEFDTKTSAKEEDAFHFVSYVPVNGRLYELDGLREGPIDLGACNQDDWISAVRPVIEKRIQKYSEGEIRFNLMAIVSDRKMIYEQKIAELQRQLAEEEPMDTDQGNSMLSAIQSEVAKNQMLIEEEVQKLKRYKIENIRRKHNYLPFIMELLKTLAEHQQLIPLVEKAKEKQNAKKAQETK
#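 Schedule: 30 min plus 25 min, room temperature / Material: human UCH37 within purified proteasomes / Technique: AMC fluorescence intensity at 355/460 nm / Buffer or medium: pH 7.4 Tris-HCl (50 mM) with ovalbumin, ATP-MgCl2, DTT / Controls: wells without proteasome as full block, compound-free enzyme plus substrate as uninhibited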
# MEKK2mut PB1 HTS: MEK5 binding signal on mutant MEKK2 PB1, primary screen, biochemical, multiplex bead flow cytometry, Alexa488-MEK5. Alexa488-MEK5 binding to MEKK2 mutant. percent response, % at 10 µM. hit rate 0.35% among 290,000; in the data active = percent response above about 24%, passing the limit was not always enough
# T cell modulator: modulators of CD8 T cell-vesicle binding, primary screen, mouse 2C CD8+ T cells, flow cytometry. response (vesicle binding), % at 7 µM. AID 2052, 2009. hit rate 0.068% among 330,000. 2C CD8+ T cell-vesicle binding; stronger effect = lower value;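 active = response, share of CD8 T cells binding vesicles, and their 90th percentile fluorescence all below set limits, cut at about 80% in these data, passing the limit was not always enough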;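 note: values below 100% mean blocked vesicle binding to the CD8+ T cells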
#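 Test system: purified 2C TCR transgenic mouse naive CD8+ T cells. Probe or stimulus: QL9-peptide-loaded Drosophila micro-vesicles bearing Ld, ICAM-1 and B7-1. Incubation: binding step 1.5 h, 37 °C, antibody labelling 20 min, ice. Measured by: flow cytometry of vesicle-bound cells.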
# MEKK2wt confirm: modulators of MEK5 binding to wildtype MEKK2, confirmation, biochemical, single concentration, multiplex bead flow cytometry; shares compounds with MEKK3 PB1 HTS; hit rate 2.4% among 5,900; binding response (% of control), % at 10 µM; AID 1892, 2009; Alexa488-MEK5 binding to MEKK2 WT; actives lie on both sides; in the data active = binding response below about 16% or above about 210%; inactive = in between
# MEKK2mut-MEK5: mutant MEKK2 PB1-MEK5 binding signal retest – biochemical, single concentration, multiplex bead flow cytometry, confirmation; percent response, % at 10 µM; Alexa488-MEK5 binding to MEKK2 mutant; shares compounds with MEKK3 PB1 HTS; hit rate 2% among 5,900; in the data active = percent response mostly above about 71%, no sharp cut-off; inactive = mostly below about 38%;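 note: higher means compound restores mutant binding toward wildtype level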
# MEKK3-MEK5 inh: MEKK3 wild-type PB1 binding to MEK5, inhibitors, confirmation, biochemical, bead multiplex flow cytometry, single concentration, wildtype; shares compounds with MEKK3 PB1 HTS; Alexa488-MEK5 binding to MEKK3; stronger effect = lower value; binding response (% of control), % at 10 µM; hit rate 1.8% among 5,900; AID 1894, 2009;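 active = binding response below 72% of control, or above a set upper limit, though filed actives all read lower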;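 note: 100% = DMSO only wells and 0% = binding blocked by excess unlabeled MEK5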
# Numbers without * were called inactive; i = inactive; . = no result shown; + = active, no number; [ ] = remark or other dose. A selection: hits, their analogues and other compounds. The true share with any hit is near 2.5%.
SMILES,MEKK2 WT-MEK5,Rce1 inhib,MEKK3 PB1 HTS,UCH37 DUB inh,MEKK2mut PB1 HTS,T cell modulator,MEKK2wt confirm,MEKK2mut-MEK5,MEKK3-MEK5 inh
O=C(Cn1nnc(-c2cccs2)n1)NNC(=O)c1ccccc1Cl,112,i,128*,2,24,384,101,1,100
COc1ccc(C(=O)Oc2ccc(F)cc2C(=O)/C=C/c2ccc(OC)c(OC)c2)cc1,103,i,106,1,23,278,.,.,.
COc1cc(O)c(C(CC(=O)N2CCCC(C)C2)c2ccc3c(c2)OCO3)c(OC)c1 (stereo not drawn),142*,i,121,-2,2,.,104,1,98
CCOc1cc(C=NO)cc(Br)c1OCC,.,.,.,6,.,.,.,.,.
CC1CCN(C(=O)COC(=O)Cc2c[nH]c3ccccc23)CC1,97,i,97,3,4,i,.,.,.
COc1ccc(-c2cc3ccccc3n2CC(O)CN2CCC(C)CC2)cc1 (stereo not drawn),149*,i,99,-1,16,144,152,34,107
CCCCCc1cc(=O)oc2c(C(CCN(CC)CC)c3ccc(N(C)C)cc3)c(OC)cc(OC)c12 (stereo not drawn),166*,i,108,2,23,347,185,37,109
CC(=NNC(=O)c1cc(C)nc2ccccc12)c1ccc([N+](=O)[O-])cc1,.,.,.,5,.,.,.,.,.
CCOC(=O)CSc1cc(=O)n(CC)c2ccccc12,123,i,129*,-3,8,269,100,3,103
CC1CCN(S(=O)(=O)c2ccc(NC(=O)CN3CCCC(C)C3)cc2)CC1 (stereo not drawn),24*[inhibitor],i,15*[inhibitor],2,-22,218,99,2,100
Cc1ccc(C(=O)C[n+]2cccc3ccccc32)cc1,86,i,80*[inhibitor],-1,-18,259,101,-18,94
COc1cc(CCC(=O)Nc2ccc(Cl)c(C(F)(F)F)c2)cc(OC)c1OC,96,i,95,2,-1,391,.,.,.
Cc1cccc(NS(=O)(=O)c2c(C)n[nH]c2C)c1,90,i,81*[inhibitor],0,-5,251,96,-11,94
COC(=O)c1sc(NC(=O)COc2cccc(C)c2)nc1C,114,i,141*,5,2,244,66,-26,62*
Cc1ccc(C(=O)NCC(=O)Nc2cccc(C(F)(F)F)c2)cc1,106,i,104,5,1,293,.,.,.
CC(=NNC(=O)C1COc2ccccc2O1)c1ccc(C)o1 (stereo not drawn),.,.,.,4,.,.,.,.,.
O=C(c1ccc(Cl)cc1)c1ccc(CN2C(=O)c3ccccc3C2=O)o1,2.0*[inhibitor],i,2.0*[inhibitor],2,-16,331,103,4,106
FC(F)(F)c1nnc2ccc(N3CCCC3)nn12,108,i,103,2,5,170,.,.,.
Cc1cc2cc(CN(CCN(C)C)C(=S)NCc3ccco3)c(=O)[nH]c2cc1C,160*,i,84,-6,8,98,118,8,103
COc1ccc(CN2CCN(C(c3ccc(F)cc3)c3ccc(F)cc3)CC2)c(OC)c1OC,183*,+,114,6,15,197,138,34,105
COc1ccc(C(=O)CSc2nnc3ccc(-c4ccccn4)nn23)cc1,62,i,64,-72,-27,334,.,.,.
OC1(c2ccc(Br)cc2)CCN(Cc2cccc(Br)c2)CC1,134*,i,109,1,15,213,130,17,107
Cc1ccc(C=NNC(=O)C2CN(S(=O)(=O)c3ccccc3)CCN2S(=O)(=O)c2ccccc2)cc1 (stereo not drawn),.,.,.,1,.,.,.,.,.
O=C(O)c1cccc(N/N=C/C2=C(Cl)c3cc(Cl)ccc3SC2)c1,10*[inhibitor],i,28*[inhibitor],.,-79,.,104,1,107
Cc1ccc2nc(-c3ccc(NC(=S)NC(=O)C(C)C)cc3)sc2c1,80,i,82,-12,-7,243,.,.,.
SMILES,MEKK2 WT-MEK5,Rce1 inhib,MEKK3 PB1 HTS,UCH37 DUB inh,MEKK2mut PB1 HTS,T cell modulator,MEKK2wt confirm,MEKK2mut-MEK5,MEKK3-MEK5 inh
CC(C(=O)NCCS(=O)(=O)c1ccc(Cl)cc1)S(=O)(=O)c1ccccc1 (stereo not drawn),139,i,152*,1,8,527,106,4,102
O=C(/C=C/c1ccc([N+](=O)[O-])cc1)Oc1ccc(C=NNC(=O)c2ccncc2)cc1,.,.,.,4,.,.,.,.,.
CCOCCCNC(=O)C(NC(=O)c1ccc2c(c1)OCO2)c1ccccc1 (stereo not drawn),54,i,43*[inhibitor],2,-14,165,105,2,105
O=C1c2ccccc2-c2onc3ccc(NCCCn4ccnc4)c1c23,28*[inhibitor],i,33*[inhibitor],11,-21,421,42,-15,42*
c1ccc(N(c2ccccc2)c2nc(N3CCCC3)nc(-n3ccnc3)n2)cc1,.,i,.,2,.,296,.,.,.
O=C(CSc1nccc(=O)[nH]1)c1cc2ccccc2o1,102,i,112,.,1,366,.,.,.
CCC(CC)n1[nH]c(=O)cc1N,124,i,128*,1,11,242,95,-4,98
O=C(NCc1cccs1)c1cc2c(s1)CS(=O)(=O)C2,94,i,97,1,2,245,.,.,.
COc1cc(C(C)=NNC(=O)CSc2nc3ccccc3[nH]2)ccc1O,.,.,.,3,.,.,.,.,.
